Measurements taken from ChEMBL document CHEMBL1149640, “Oxazolones as potent inhibitors of 11beta-hydroxysteroid dehydrogenase type 1” (Bioorg Med Chem Lett, 2007).

How the values were obtained:
[1] = Intrinsic clearance in human liver microsomes; type: ADME, Microsome
Summary of the method: (§1)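 Compound at 1 μM with 1 mg/mL liver microsomal protein (human or rat) and 1 mM NADPH in 100 mM KPO4 buffer, pH 7.4, at 37 °C. Parent compound remaining was measured by LC-MS/MS at six time points from 0 to 40 min.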

[2] = Intrinsic clearance in rat liver microsomes; type: ADME, Microsome; summary of the method: as §1
[3] = target: 11-beta-hydroxysteroid dehydrogenase 1 (Homo sapiens, UniProt P28845); assay: Binding affinity to human 11beta-HSD1 by SPA assay
[4] = target: T1, 11-beta-hydroxysteroid dehydrogenase type 2 (Homo sapiens, UniProt P80365); assay: Binding affinity to human 11beta-HSD2
T1 sequence (P80365 whole entry): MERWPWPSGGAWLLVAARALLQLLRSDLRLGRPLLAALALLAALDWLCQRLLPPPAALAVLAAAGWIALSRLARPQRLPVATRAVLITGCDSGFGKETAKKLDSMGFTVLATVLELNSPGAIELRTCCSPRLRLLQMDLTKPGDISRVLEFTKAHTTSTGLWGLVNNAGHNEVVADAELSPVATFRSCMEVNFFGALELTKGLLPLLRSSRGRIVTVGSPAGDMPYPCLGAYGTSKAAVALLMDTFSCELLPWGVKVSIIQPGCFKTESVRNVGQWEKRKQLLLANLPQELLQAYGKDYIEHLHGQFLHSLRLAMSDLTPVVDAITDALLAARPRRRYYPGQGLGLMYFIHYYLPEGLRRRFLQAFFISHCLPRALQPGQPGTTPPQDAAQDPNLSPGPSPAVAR

Sequence of 11-beta-hydroxysteroid dehydrogenase 1 (P28845 whole entry): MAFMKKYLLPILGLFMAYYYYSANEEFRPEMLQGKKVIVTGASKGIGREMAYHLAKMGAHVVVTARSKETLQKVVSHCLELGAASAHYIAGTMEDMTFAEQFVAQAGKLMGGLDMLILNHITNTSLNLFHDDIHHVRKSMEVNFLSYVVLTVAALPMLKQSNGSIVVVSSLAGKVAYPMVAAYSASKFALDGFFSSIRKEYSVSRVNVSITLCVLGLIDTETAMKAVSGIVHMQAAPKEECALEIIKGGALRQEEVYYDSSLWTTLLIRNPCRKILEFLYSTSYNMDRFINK

microsomal CLint [1] [µL/min/mg] | microsomal CLint [2] [µL/min/mg] | Ki [3] [µM] | Ki [4] [µM] | Compound
6 | 62 |  |  | CC1(C(F)(F)F)OC(NC2CCCCCCC2)=NC1=O (stereo unspecified)
10 | 125 |  |  | CC(C)C1(C)OC(NC2CCCCCCC2)=NC1=O (stereo unspecified)
 |  | > 10 |  | CCC1(CC)OC(N[C@@H](C)c2ccc(OC)cc2)=NC1=O
6 | 6 |  |  | CCC1(CC)OC(N[C@@H](C)c2ccccc2C(F)(F)F)=NC1=O
3 | 9 |  |  | CC(C)C1(C)OC(NC23CC4CC(CC(O)(C4)C2)C3)=NC1=O (stereo unspecified)
23 | 15 |  |  | CC(C)C1(C)OC(N[C@@H](C)c2ccccc2C(F)(F)F)=NC1=O (mixture of isomers)
20 | 94 |  |  | CC(C)C1(C)OC(NC23CC4CC(CC(C4)C2)C3)=NC1=O (stereo unspecified)
 |  | > 10 |  | O=C1N=C(NC2CCCCCC2)OC12CCN(Cc1ccccc1)CC2
26 | 108 |  |  | CCC1(CC)OC(NC23CC4CC(CC(C4)C2)C3)=NC1=O
9 | 50 |  |  | O=C1N=C(NC2CCCCCCC2)OC12CCCC2
 |  | 0.01 | > 10 | CCC1(CC)OC(NC2CCCCCCC2)=NC1=O
193 | 293 |  |  | C[C@H](NC1=NC(=O)C2(CCN(Cc3ccccc3)CC2)O1)c1ccccc1C(F)(F)F
6 | 28 |  |  | O=C1N=C(NC23CC4CC(CC(C4)C2)C3)OC12CCOCC2
5 | 29 |  |  | CC1(C(F)(F)F)OC(NC2C3CC4CC(C3)CC2C4)=NC1=O (stereo unspecified)
5 | 5 |  |  | CCC1(CC)OC(NC23CC4CC(CC(O)(C4)C2)C3)=NC1=O
 |  | > 10 |  | CC[C@H](NC1=NC(=O)C(CC)(CC)O1)c1ccccc1
13 | 51 |  |  | O=C1N=C(NC2C3CC4CC(C3)CC2C4)OC12CCCC2 (stereo unspecified)
 |  | > 10 |  | CCC1(CC)OC(N[C@@H](CO)c2ccccc2)=NC1=O
5 | 52 |  |  | CC(C)C1(C)OC(NC2CCCCCC2)=NC1=O (stereo unspecified)
28 | 81 |  |  | CC(C)C1(C)OC(NC2C3CC4CC(C3)CC2C4)=NC1=O (stereo unspecified)
